These results are taken from ChEMBL document CHEMBL1125908, “Substituted dihydrobenzopyran and dihydrobenzofuran thiazolidine-2,4-diones as hypoglycemic agents” (1991).

Assay [1] is described as follows: In vitro stimulation of 2-Deoxyglucose uptake in L6 myocytes from rat skeletal myoblasts at a concentration of 3 uM. The format is functional. The method, boiled down:
(§1)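 Rat L6 myoblasts grown 14 days in MEMalpha + 2% FBS to fuse into myocytes, then serum-depleted 5 h. Uptake of 0.1 mM [1-14C]2-deoxyglucose in Dulbecco's PBS (+Ca, Mg) for 10 min at room temperature, stopped by ice-cold saline washes. Cells dissolved in 0.1 M NaOH and scintillation counted. Reported relative to 1 µM insulin set at 1.0.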

Assay [2] concerns Mus musculus. In words: Compound was evaluated for in vivo for % glucose normalization in mice at a concentration of 5 mg/kg. The format is functional. The method, boiled down: (§2)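 Six- to eight-week-old C57BL/6J-ob/ob mice, acclimated 1 week, bled retroorbitally before treatment. Oral gavage once daily for four days in 0.25% (w/v) methylcellulose in water, unadjusted pH. Bled again 24 h after the fourth dose. Plasma glucose read by hexokinase UV method. Expressed as % normalization: vehicle = 0%, ciglitazone 50 mg/kg = 100%.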

For assay [3], the system named is 3T3-L1. In words: In vitro fold stimulation of glucose transporter protein in 3T3-L1 adipocytes at a concentration of 30 uM. The assay is classed as functional, Mus musculus. The method, boiled down: (§3)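 Differentiated 3T3-L1 adipocytes (days 7–11 after start of differentiation) exposed to compound in DMEM + 10% FBS, 0.1% DMSO final, medium renewed with fresh drug after 24 h, total 48 h. Triton X-100/EDTA/DTT extracts dot-blotted, probed with affinity-purified rabbit anti-GLUT1 (0.5 μg/mL) then 125I goat anti-rabbit IgG, gamma-counted; transporter quantified against basal-extract standard curve, fold over DMSO control.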

Assay [4] can be described thus: In vitro stimulation of 2-Deoxyglucose uptake in L6 myocytes from rat skeletal myoblasts at a concentration of 10 uM. The format is functional. The method in brief:
as §1

The subject of assay [5] is Mus musculus. In words: Compound was evaluated for in vivo for % glucose normalization in mice at a concentration of 10 mg/kg. The assay is classed as functional. The method, boiled down: as §2
Assay [6] concerns Mus musculus. Briefly: Compound was evaluated for in vivo for % glucose normalization in mice at a concentration of 2.5 mg/kg. The format is functional. The method, boiled down: as §2
Assay [7] is described as follows: In vitro stimulation of 2-Deoxyglucose uptake in L6 myocytes from rat skeletal myoblasts at a concentration of 30 uM. The format is functional. The method in brief:
as §1

In assay [8] the test system is 3T3-L1. In words: In vitro fold stimulation of glucose transporter protein in 3T3-L1 adipocytes at a concentration of 10 uM. The assay is classed as functional, Mus musculus. The method in brief:
as §3

Assay [9] deals with Mus musculus. In words: In vivo percent glucose normalization in mice at a concentration of 25 mg/kg. The assay is classed as functional. The method, boiled down:
as §2

As for `O=C1NC(=O)C(Cc2ccc3c(c2)CC(Cc2ccccc2)O3)S1` (configuration not stated), the 2-DG uptake stimulation in assay [1] is 0.91; in assay [4], 1.11; in [7] it was 1.51. Also, the Glucose normalisation in assay [2] turned out to be 65%; in assay [5], 95%; in assay [6], 0%; in [9] it was 100%. Moreover, the GT fold stimulation is reported as 1.51 in assay [3] and 1.34 in assay [8].

Regarding `O=C1NC(=O)C(Cc2ccc3c(c2)CCC(C2CCCCC2)O3)S1` (configuration not stated), the figures for the 2-DG uptake stimulation in [1], in assay [4] and in assay [7] were 1.28, 2.08 and 2.23, respectively. For the same molecule, the Glucose normalisation in assay [2] is 65%; in assay [5], 75%; in [6], 5%; in assay [9], 69%. Moreover, the GT fold stimulation in [3] is recorded as 1.23; in assay [8] it was 1.03.

Regarding `O=C1NC(=O)C(Cc2ccc3c(c2)CC[C@H](Cc2ccccc2)O3)S1` (some centres not stated) [ENGLITAZONE], the 2-DG uptake stimulation is recorded as 0.77 in [1], 0.91 in assay [4] and 1.27 in assay [7]. The Glucose normalisation in assay [2] is 73%; in assay [5], 90%; in assay [6] it was 31%; in assay [9] it was 88%. Besides, the values for the GT fold stimulation in assay [3] and in assay [8] were 1.24 and 1.13, respectively.
